Reference: ChEMBL document CHEMBL1649385, “Synthesis and in vitro anti-tumor activity of new oxadiazole thioglycosides” (Eur J Med Chem, 2011)
In brackets after ≈: the same amount, converted by molar mass.

What was measured:
[1] = system: HepG2; assay: Cytotoxicity against human HepG2 cells after 48 hrs by SRB assay; format: functional, cell-based; conditions: HepG2, 48 h
Procedure, shortened: (§1)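 SRB assay: cells seeded at 10⁴ cells/well and left 24 h to attach, then exposed to four concentrations of compound for 48 h at 37 °C, 5% CO₂. Cells fixed, washed and stained with sulforhodamine B; excess dye removed with acetic acid, bound dye taken up in Tris-EDTA and read on an ELISA reader. IC50 from surviving fraction versus concentration curves, relative to saline control.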

[2] = system: MCF7; assay: Cytotoxicity against human MCF7 cells after 48 hrs by SRB assay; format: functional, cell-based; conditions: MCF7, 48 h; procedure, shortened: as §1
[3] = Acute toxicity in po dosed albino Wistar rat assessed as mortality after 24 hrs; format: organism-based; conditions: in vivo
Procedure, shortened: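 Male Wistar albino rats (110–115 g) were acclimated for 7 days with pellet diet and water ad libitum. Compound in DMSO was given as a single oral gavage of 500 mg/kg body weight at a fixed 0.5 mL/rat, with eight rats per group. Controls received 0.5 mL DMSO. Mortality was recorded after 24 h.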

[4] = Acute toxicity in albino Wistar rat assessed as mortality at 50 mg/kg, po after 24 hrs; format: organism-based; design: dose 50 mg/kg, route oral; conditions: in vivo, read-out: Activity

## O=c1[nH]cc(F)c(=O)[nH]1 [FLUOROURACIL]
[1]
  IC50: 25 mg/L (≈ 192 µM)

## CC(C)Cc1nn(-c2ccccc2)cc1-c1nnc(S)o1
[2]
  IC50: 17.9 mg/L (≈ 59.6 µM)
[1]
  IC50: 43.6 mg/L (≈ 145 µM)
[3]
  LD50 at 24 h: > 500 mg/kg

## CSCSc1nnc(-c2cn(-c3ccccc3)nc2CC(C)C)o1
[2]
  IC50: 2.67 mg/L (≈ 7.41 µM)
[1]
  IC50: 4.62 mg/L (≈ 12.8 µM)
[4]
  mortality at 24 h: 25%
[3]
  LD50 at 24 h: > 500 mg/kg

## CC(=O)OC[C@@H]1O[C@H](Sc2nnc(C)c(=O)n2/N=C\c2cn(-c3ccccc3)nc2CC(C)C)[C@@H](OC(C)=O)[C@H](OC(C)=O)[C@H]1OC(C)=O
[2]
  IC50: 20.2 mg/L (≈ 29 µM)
[1]
  IC50: 9.1 mg/L (≈ 13 µM)

## CC/C(=C(\c1ccccc1)c1ccc(OCCN(C)C)cc1)c1ccccc1 [TAMOXIFEN]
[2]
  IC50: 8.31 mg/L (≈ 22.4 µM)

## CC(=O)OC[C@H]1O[C@@H](Sc2nnc(-c3cn(-c4ccccc4)nc3CC(C)C)o2)[C@H](OC(C)=O)[C@@H](OC(C)=O)[C@@H]1OC(C)=O
[2]
  IC50: 7.1 mg/L (≈ 11.3 µM)
[1]
  IC50: 13.9 mg/L (≈ 22 µM)
[4]
  mortality at 24 h: 25%
[3]
  LD50 at 24 h: > 500 mg/kg
